The results in this text go back to publication PMC4353699 (Journal of medicinal chemistry, 2014).

Data set [1] has as its system 18 different strains of MRSA and VRSA. Nature of the data set: MIC, summary over the strain panel. Format: cell-based, Staphylococcus aureus. A digest of the protocol:
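Panel of 18 clinical isolates of MRSA and VRSA, with MRSA strains supplied by the NARSA repository. It includes linezolid-resistant MRSA NRS119 and multidrug-resistant VRSA, USA100, USA200 and USA500. MIC is the minimum concentration of test compound that inhibits bacterial growth.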

The next data set deals with Caco-2 cells. Nature of the data set: Caco-2 permeability assay. To be noted: Caco-2, apical to basolateral, 10 μM. In general terms: Caco-2 cells form a polarised layer with tight junctions and transporters.
The next data set has as its system MRSA (USA300). The data set can be described thus: Time-kill assay. Format: cell-based, Staphylococcus aureus. To be noted: for bactericidal effect in time-kill assay / time to eliminate MRSA (CFU to zero): 3.0 × MIC.
The nature of data set [2]: Metabolic stability in human liver microsomes. Format: in vitro ADME. The following applies: without NADPH. In general terms: Microsomes from liver hold many membrane-bound enzymes, among them those of drug oxidation.
The next data set can be described thus: in vitro. To be noted: human, Caco-2.

With `CCCCc1ccc(-c2nc(C)c(/C(C)=N/NC(=N)N)s2)cc1` [1a], the “concentration inhibiting growth (MIC), range over MRSA strains” value in data set [1] lay in the range of 1.4 to 5.5 µg/mL. Moreover, the “Papp, A to B direction” value in the data set with Caco-2 cells is recorded as “very limited permeability”. Also, in the data set on MRSA (USA300), the “bactericidal effect in time-kill assay” value is recorded as “bactericidal” and the “time to eliminate MRSA (CFU to zero)” value is recorded as “within two hours”. Moreover, the “metabolism on removing the cofactor NADPH” value in data set [2] is “significantly reduced”.
On to `CCCCCc1ccc(-c2nc(C)c(/C(C)=N/NC(=N)N)s2)cc1` [1d], for which, in the data set on MRSA (USA300), the “bactericidal effect in time-kill assay” value is recorded as “bactericidal” and the “time to eliminate MRSA (CFU to zero)” value is “within two hours”.
Consider `CN[C@H](CC(C)C)C(=O)N[C@H]1C(=O)N[C@@H](CC(N)=O)C(=O)N[C@H]2C(=O)N[C@H]3C(=O)N[C@H](C(=O)N[C@H](C(=O)O)c4cc(O)cc(O)c4-c4cc3ccc4O)[C@H](O)c3ccc(c(Cl)c3)Oc3cc2cc(c3O[C@@H]2O[C@H](CO)[C@@H](O)[C@H](O)[C@H]2O[C@H]2C[C@](C)(N)[C@H](O)[C@H](C)O2)Oc2ccc(cc2Cl)[C@H]1O` [VAN, vancomycin, reference compound], for which the “reduction of CFU by 3-log10” value in the data set with MRSA (USA300) (within a 12-hour window) is on record as “not able to reduce the number of CFU by 3-log10”.
With `C/C(=N\NC(=N)N)c1sc(-c2ccc(C3CCCCC3)cc2)nc1C` [compound 8, 2-{1-[2-(4-Cyclohexylphenyl)-4-methylthiazol-5-yl]ethylidene}hydrazinecarboximidamide], in the data set with MRSA (USA300), the “bactericidal effect in time-kill assay” value is “bactericidal” and the “time to eliminate MRSA (CFU to zero)” value was “six hours”.
As to `CNC(=C[N+](=O)[O-])NCCSCc1ccc(CN(C)C)o1` [ranitidine], the apical-to-basolateral permeability (Papp A→B) at 2 h, 10 µM in the data set “in vitro” was 0.2 ×10⁻⁶ cm/s.

For orientation: Papp A→B means how fast a substance crosses the layer from the apical side. Higher therefore signals fast passage.
